Holding throughout (assay type): functional
The subject of assay [1] is Bacillus subtilis. Kind of assay: Antimicrobial activity against Bacillus subtilis at 70 ug by agar diffusion test. The settings on record: read-out: IZ. In a few lines: (§1)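 Agar diffusion test: 70 µg of sample applied per 9 mm diameter platelet. Read-out is the diameter of the growth-inhibition zone in mm.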
(In general: A growth-free zone around the sample is the usual read-out of agar diffusion tests.)

For assay [2], the system named is Staphylococcus aureus. The assay can be described thus: Antimicrobial activity against […] at 70 ug by agar diffusion test. Particulars: read-out: IZ. In a few lines:
as §1

In assay [3] the test system is Streptomyces viridochromogenes. The assay can be described thus: Antimicrobial activity against Streptomyces viridochromogenes at 70 ug by agar diffusion test. Particulars: read-out: IZ. In a few lines: as §1
For assay [4], the system named is Escherichia coli. The assay can be described thus: Antimicrobial activity against Escherichia coli at 70 ug by agar diffusion test. The settings on record: read-out: IZ. In a few lines:
as §1

The test system of assay [5] is Candida albicans. The assay can be described thus: Antimicrobial activity against Candida albicans at 70 ug by agar diffusion test. Particulars: read-out: IZ. In a few lines: as §1
Assay [6] deals with Rhizomucor miehei. The assay can be described thus: Antimicrobial activity against Mucor miehei at 70 ug by agar diffusion test. The settings on record: read-out: IZ. In a few lines: as §1
Assay [7] deals with Chlorella vulgaris. The assay can be described thus: Antimicrobial activity against Chlorella vulgaris at 70 ug by agar diffusion test. The settings on record: read-out: IZ. In a few lines: as §1
Assay [8] has as its system Chlorella sorokiniana. The assay can be described thus: Antimicrobial activity against Chlorella sorokiniana at 70 ug by agar diffusion test. The settings on record: read-out: IZ. In a few lines: as §1
Assay [9] deals with Desmodesmus subspicatus. Kind of assay: Antimicrobial activity against Scenedesmus subspicatus at 70 ug by agar diffusion test. The settings on record: read-out: IZ. In a few lines: as §1
Assay [10] relates to Artemia salina. The assay can be described thus: Antimicrobial activity against Artemia salina at 70 ug by agar diffusion test. Particulars: read-out: IZ. In a few lines: as §1
The nature of assay [11]: Cytotoxicity against human HM02 cells. In a few lines:
(§2)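 In vitro growth inhibition of human cancer cell lines was measured following the NCI guidelines. Cell lines: HM02 (gastric adenocarcinoma), HepG2 (hepatocellular carcinoma) and MCF 7 (breast adenocarcinoma).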

Assay [12] has as its system HepG2. Kind of assay: Cytotoxicity against human HepG2 cells. In a few lines: as §2
The subject of assay [13] is MCF7. The assay can be described thus: Cytotoxicity against human MCF7 cells. In a few lines: as §2
In assay [14] the test system is HepG2. The assay can be described thus: Cell cycle arrest in human HepG2 cells by accumulation at subG1 phase at 5 ug/mL after 24 hrs by PI staining. In a few lines:
(§3)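 HepG2 cells were exposed for 24 h, trypsinized, and washed in RPMI 1640 with 1% fetal bovine serum. They were stained 15 min at room temperature in the dark in 150 µg/mL propidium iodide, 1% Triton X-100, 1% BSA and 4 mM sodium citrate, pH 7.4. RNase A was then added for 30 min at room temperature. Output is % cells per phase, mean ± SE of three independent experiments, t-test versus control.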

In assay [15] the test system is HepG2. The assay can be described thus: Cell cycle arrest in human HepG2 cells by accumulation at G1 phase at 5 ug/mL after 24 hrs by PI staining. In a few lines:
as §3

In assay [16] the test system is HepG2. Kind of assay: Cell cycle arrest in human HepG2 cells by accumulation at S phase at 5 ug/mL after 24 hrs by PI staining. In a few lines: as §3
Assay [17] deals with HepG2. The assay can be described thus: Cell cycle arrest in human HepG2 cells by accumulation at G2/M phase at 5 ug/mL after 24 hrs by PI staining. In a few lines:
as §3

The structures appear in SMILES notation. Converted amounts (≈) assume the structure as drawn.

The term GI50 denotes the concentration that inhibits growth by half. In general, TGI refers to the concentration at which net growth stops.

Turning to `CC(C)CCC[C@H]1CCCCC(=O)O1`, the zone of inhibition at 70 µg/disc in assay [1] stood at 0 mm; in [2], 0 mm; in assay [3], 13 mm; in assay [4] it was 0 mm; in assay [5], 0 mm; in assay [6], 11 mm. The zone of inhibition at 70 µg/disc worked out at 11 mm in assay [7], 12 mm in assay [8], 11 mm in [9] and 0 mm in [10]. Besides, the GI50 turned out to be 2.7 µg/mL (≈ 13.6 µM) in assay [11], 2.2 µg/mL (≈ 11.1 µM) in assay [12] and 0.11 µg/mL (≈ 0.555 µM) in assay [13]. Further, the concentration for total growth inhibition (TGI) in [11] stood at 6.1 µg/mL (≈ 30.8 µM); in assay [12], 6.8 µg/mL (≈ 34.3 µM); in [13], 4 µg/mL (≈ 20.2 µM).

Take `CC[C@H](C)CCC[C@H]1CCCCC(=O)O1`: the zone of inhibition at 70 µg/disc in [1] stood at 0 mm; in assay [2], 11 mm; in [3], 15 mm; in assay [4], 0 mm; in [5], 11 mm; in assay [6], 15 mm. In addition, the zone of inhibition at 70 µg/disc in assay [7] was found to be 15 mm; in [8] it was 22 mm; in assay [9], 20 mm; in assay [10] it was 0 mm. In addition, the results for the GI50 in assay [11], in [12] and in assay [13] were 1.9 µg/mL (≈ 8.95 µM), 1.4 µg/mL (≈ 6.59 µM) and 0.12 µg/mL (≈ 0.565 µM), respectively. In addition, the concentration for total growth inhibition (TGI) in assay [11] amounted to 5.6 µg/mL (≈ 26.4 µM); in [12] it was 5.7 µg/mL (≈ 26.8 µM); in assay [13], 2.6 µg/mL (≈ 12.2 µM). In addition, the Activity in assay [14] amounted to 5.7%; in assay [15], 73.7%; in assay [16], 11%; in assay [17], 9.8%.
